According to publication PMC7276679 (Acta Pharmaceutica Sinica. B, 2019):

Assay type: in vivo, Sprague-Dawley rats
Details: 5 mg/kg p.o.
Procedure, shortened: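 8-week-old male WT and CRISPR/Cas9 Slco1b2 KO SD rats, fasted 12 h, given the OATP1B2 probe substrate as a CMC-Na suspension intragastrically. Plasma underwent ethyl acetate liquid–liquid extraction with mebendazole internal standard, then positive-ESI LC–MS/MS. Parameters were derived by non-compartmental analysis.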

- decrease of CL/F in KO rats compared with WT rats (KO vs WT rats): 38.5%
- decrease of Vd/F in KO rats compared with WT rats (KO vs WT rats): 39.8%
- increase of AUC0–24 h in KO rats compared with WT rats (KO vs WT rats): 68.8%
- increase of AUC0–inf in KO rats compared with WT rats (KO vs WT rats): 68.8%
- AUC(0-inf) (male, Sprague-Dawley, rat, plasma, po, 5 mg/kg, AUC0–inf, Slco1b2 KO male rats, mean ± SD, n = 6): 3440 ± 1050 ng·h/mL
- AUC(0-t) (male, Sprague-Dawley, rat, plasma, po, 5 mg/kg, AUC0–t, Slco1b2 KO male rats, mean ± SD, n = 6): 3410 ± 1040 ng·h/mL
- CL/F (male, Sprague-Dawley, rat, plasma, po, 5 mg/kg, CL/F, Slco1b2 KO male rats, mean ± SD, n = 6): 26 mL/min/kg
- Cmax (male, Sprague-Dawley, rat, plasma, po, 5 mg/kg, Cmax, Slco1b2 KO male rats, mean ± SD, n = 6): 1000 ± 336 ng/mL
- MRT last (male, Sprague-Dawley, rat, plasma, po, 5 mg/kg, MRT0–t, Slco1b2 KO male rats, mean ± SD, n = 6): 3.65 ± 0.89 h
- Tmax (male, Sprague-Dawley, rat, plasma, po, 5 mg/kg, Tmax, Slco1b2 KO male rats, mean ± SD, n = 6): 2.08 ± 0.97 h
- Vd/F (male, Sprague-Dawley, rat, plasma, po, 5 mg/kg, Vd/F, Slco1b2 KO male rats, mean ± SD, n = 6): 6.58 ± 1.9 L/kg
- half-life (male, Sprague-Dawley, rat, plasma, po, 5 mg/kg, t1/2, Slco1b2 KO male rats, mean ± SD, n = 6): 2.92 ± 0.43 h
Structure (SMILES): O=C(O)C[C@H](O)C[C@H](O)/C=C/c1c(C2CC2)nc2ccccc2c1-c1ccc(F)cc1 [pitavastatin, Pitavastatin]
